Screening data from PubChem BioAssay.
The list is not random: actives were taken first. Their share in the collection is about 4.1%.
Tb MetRS inh – T. brucei MetRS inhibitors, primary screen, biochemical, luminescence; purified T. brucei MetRS, ATP depletion, Kinase-Glo luminescence; inhibition, % at 11.9 µM; methionyl-tRNA synthetase (Trypanosoma brucei brucei); AID 624268, 2012; hit rate 0.4% among 360,000;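 active = inhibition above a per-plate cutoff of the control wells' mean inhibition plus 3 SD, cut at about 5.5% in these data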;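 note: 0% = DMSO wells median and 100% = median of wells with control inhibitor compound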
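Dosing: 11.9 µM single point; system: parasite MetRS enzyme; technique: luminescence of leftover ATP; times: 15 min enzyme-compound preincubation, 2 h reaction, 10 min detection, 25 °C; replicates: each compound tested once; read-out basis: percent inhibition relative to median high and low control wells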
SMARCA2 activ – SMARCA2 (BRM) function activators, primary screen, cell-based, luminescence, high throughput. MG213 cells, MMTV-luciferase reporter, dexamethasone, overnight. activation, % at 9.1 µM. hit rate 1% among 370,000. AID 652017, 2013; in the data active = activation above about 7.8%;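 note: 0% = vehicle wells and 100% = reference activator wells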
TAG inh – inhibitors of triacylglycerol accumulation, primary screen, cell-based, uHTS, fluorescence, H9c2. H9c2 cells, Nile Red lipid (TAG) fluorescence; cells loaded with 200 µM oleic acid. inhibition, % at 12.5 µM. hit rate 0.66% among 230,000. AID 651582, 2012;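 active = pattern-corrected inhibition of lipid staining of at least 50% with the nuclear-stain viability signal not falling by more than 50%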;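 note: 0% = DMSO wells and 100% = triacsin C control wells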
Efflux pump inh – inhibitors of Candida efflux pumps in yeast, primary screen, S. cerevisiae, Nile Red, multiplex; S. cerevisiae Candida pump triplex; inhibition, % at 10 µM; hit rate 0.44% among 330,000;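 active = plate passing quality check with inhibition over a set limit, or well fluorescence over plate mean plus 4 SD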;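 note: Nile Red retained in pooled yeast measured as flow cytometry median fluorescence; 0% = buffer negative control and 100% = Enniatin B positive control; higher means more Nile Red kept so more efflux inhibition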
AHR act – AHR activators, primary screen, cell-based, luminescence, luciferase reporter, human. AHR-responsive luciferase reporter cells. hit rate 2.5% among 320,000. Aryl hydrocarbon receptor (Homo sapiens), P35869. activation, % at 5 µM. AID 2796, 2010; in the data active = activation above about 47%;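 note: 0% = vehicle wells and 100% = reference agonist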
Target sequence (P35869 whole entry, looked up): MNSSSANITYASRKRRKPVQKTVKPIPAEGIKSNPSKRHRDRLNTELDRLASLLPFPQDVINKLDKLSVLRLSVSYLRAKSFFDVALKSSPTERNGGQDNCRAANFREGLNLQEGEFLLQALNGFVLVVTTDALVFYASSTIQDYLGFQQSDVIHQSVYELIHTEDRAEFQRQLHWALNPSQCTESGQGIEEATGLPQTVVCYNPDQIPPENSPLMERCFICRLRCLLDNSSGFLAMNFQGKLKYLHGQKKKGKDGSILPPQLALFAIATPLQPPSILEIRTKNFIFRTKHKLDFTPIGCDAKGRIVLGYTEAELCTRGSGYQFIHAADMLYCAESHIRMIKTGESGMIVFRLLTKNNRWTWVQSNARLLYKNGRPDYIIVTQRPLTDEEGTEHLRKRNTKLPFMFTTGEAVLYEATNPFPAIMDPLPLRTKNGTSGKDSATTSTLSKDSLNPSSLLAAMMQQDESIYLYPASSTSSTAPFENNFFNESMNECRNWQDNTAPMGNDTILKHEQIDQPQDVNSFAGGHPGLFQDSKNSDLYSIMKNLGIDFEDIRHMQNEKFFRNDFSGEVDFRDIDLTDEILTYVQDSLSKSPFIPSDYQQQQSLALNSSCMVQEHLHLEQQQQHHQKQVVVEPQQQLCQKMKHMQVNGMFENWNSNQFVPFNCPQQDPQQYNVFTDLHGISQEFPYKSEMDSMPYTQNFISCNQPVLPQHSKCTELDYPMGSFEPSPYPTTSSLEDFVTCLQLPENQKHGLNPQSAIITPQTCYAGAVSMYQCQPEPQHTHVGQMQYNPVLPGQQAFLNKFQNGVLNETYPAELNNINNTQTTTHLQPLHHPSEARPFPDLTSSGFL
* marks the source's active call; other numbers are inactive results; / = no result given.

SMILES | Tb MetRS inh | SMARCA2 activ | TAG inh | Efflux pump inh | AHR act
CC[C@@H](O)C[C@H]1CCC[C@@]2(C[C@@H]3OC(=O)/C=C/[C@@](C)(O)[C@@H](O)[C@H](C)[C@@H](O)[C@H](OC4CCC(N(C)C)C(C)O4)[C@@H](O)[C@](C)(O)CCCCC/C=C/[C@@H]4CC(C)(C)O[C@@]4(O)C[C@H](O2)[C@H]3C)O1 (stereo partly specified) | 0 | -7 | 58* | / | /
CCC(=NCCCn1ccnc1)c1c(O)n(Cc2ccccc2)c(=O)[nH]c1=O | -1 | -2 | / | 0 | 48*
NC(Cc1ccccc1)[P+](=O)O (stereo unspecified) | / | 1 | / | / | /
Cc1cccc(N=C2c3cc([N+](=O)[O-])ccc3-c3c2cc([N+](=O)[O-])cc3[N+](=O)[O-])c1 | 0 | -1 | 62* | / | /
N#CCC[C@H]1CC[C@]2(CCCN(Cc3ccccn3)C2)O1 | / | -2 | / | / | /
CCOC(=O)c1c(N)n(Cc2ccco2)c2nc3ccccc3nc12 | 1 | 1 | 1 | 0 | 75*
COCC(C)OC(=O)c1c(N)n(Cc2ccco2)c2nc3ccccc3nc12 (stereo unspecified) | -1 | 1 | -5 | 0 | 63*
Cc1ccccc1CCC[C@H](CC1CCCCC1)CN(C)C(=O)Oc1ccccc1 | / | -4 | / | / | /
COC1=C(C)C(=O)C2=C(C1=O)C(CO)N1C(C#N)C3CC4C(C1C2N1CCOC41)N3C (stereo unspecified) | 0 | -11 | 83* | / | /
CNc1cc(N2CCNCC2)ccc1[N+](=O)[O-] | -1 | 0 | / | 0 | 1
CC(=O)OC1CC[C@]2(C#N)[C@H]3CC[C@]4(C)[C@H](C5C=CC(=O)O5)CCC4(O)C3CCC2(O)C1 (stereo partly specified) | -1 | 7.8* | / | 0 | -1
C/C(=N\Nc1cccc2ccccc12)c1c(O)n(Cc2ccccc2)c(=O)[nH]c1=O | 0 | 0 | / | -1 | 51*
Cc1ccc(N2Cc3ccccc3-n3nncc3C2)cc1 | / | 2 | / | / | /
CCCC(C)C1(CC)C(=O)NC(=Nc2ccc(F)cc2)NC1=O (stereo unspecified) | 1 | -2 | -10 | 0 | 6
C=C1C(=O)O[C@@H]2C[C@@H](C)[C@@H]3C=CC(=O)[C@@]3(C)[C@@H](O)[C@H]12 | -2 | -15 | 72* | 0 | -12
COc1ccc2nc(-c3ccc(CN4CCC(n5nnc6ccccc65)CC4)cc3)c(-c3ccccc3)nc2c1 | / | -3 | / | / | /
Oc1c(Cl)c(Cl)c(Cl)c(Cl)c1Cl | -1 | 0 | 10 | 0 | 79*
CS(=O)(=O)N1Cc2cc(Br)ccc2-n2nncc2C1 | / | 7 | / | / | /
Nc1ccc(N=Nc2ccccc2)cc1 | -1 | -3 | 23 | 1 | -4
N#CC1c2ccccc2-n2nncc2CN1C(=O)c1cccnc1 (stereo unspecified) | / | -2 | / | / | /
Cc1nn(Cc2ccccc2Cl)c(C)c1C(=O)OCC(=O)N1CC(C)OC(C)C1 (stereo unspecified) | 0 | -3 | / | 0 | 52*
O=C(c1ccc2c(c1)OCO2)C1CCCN(Cc2c(F)cccc2Cl)C1 (stereo unspecified) | 0 | 1 | / | 0 | 48*
CCCCc1nc2ccccc2c(=O)n1-c1ccccc1O | -1 | 1 | -13 | 0 | 73*
CP(=O)(Nc1ccc(Cl)cc1)c1nc2c(s1)CCCC2 (stereo unspecified) | 0 | -1 | -4 | 0 | 70*
N[C@@H](Cc1c[nH]c2ccccc12)c1nnc(SCc2ccccc2)o1 | 0 | -1 | 18 | 0 | 74*
SMILES | Tb MetRS inh | SMARCA2 activ | TAG inh | Efflux pump inh | AHR act
O=C(O)c1cc2ccccc2n1C1CCN(Cc2ccccc2)CC1 | / | -1 | / | / | /
Cc1ccc(C(=O)NCCN2CCC3(CC2)C(=O)NCN3c2ccccc2)cc1 | / | -2 | / | / | /
CCSC(=O)N1CCCCCC1 | -1 | 7.8* | / | 0 | -1
COc1ccc2c3c([nH]c2c1)C(C)=NCC3 | -1 | -6 | -7 | 0 | 50*
N#Cc1cc2c(nc1SCC(=O)Nc1cc(Cl)ccc1Cl)C1CCN2CC1 | 0 | 1 | / | 0 | -12
COC(=O)C1(N(C)c2ccccc2)CCN(Cc2ccccc2)CC1 | / | 1 | / | / | /
Cc1ccc2nc(-c3ccc(CN4CCC(n5nnc6ccccc65)CC4)cc3)c(-c3ccccc3)nc2c1 | / | -3 | / | / | /
C[CH2][Hg][S]c1ccccc1C(=O)O | -1 | -12 | 99 | 3.0* | 27
c1cncc(-c2ccc3n2Cc2cnnn2-c2ccccc2-3)c1 | / | -3 | / | / | /
O=C(NCCN1CCC2(CC1)C(=O)NCN2c1ccccc1)C(c1ccccc1)c1ccccc1 | / | 2 | / | / | /
COC(=O)C1=C(c2ccccc2OCc2ccccc2)C[C@@H]2CC[C@H]1N2C(=O)NCc1cccc(F)c1 | 1 | 1 | 33 | 0 | -1
Cc1ccc(OC(=O)N(C)C[C@H]2OCc3cnnn3CCCC(=O)N([C@H](C)CO)C[C@H]2C)cc1 | / | 1 | / | / | /
COC(COC(N)=O)C1=C(N2CC2)C(=O)C(C)=C(N2CC2)C1=O (stereo unspecified) | 0 | -3 | 60* | / | /
Cc1cc(/C=C2\C(=O)NC(=O)N(c3ccc(Br)cc3)C2=O)c(C)n1C | 0 | 1 | / | 0 | 64*
S=C=Nc1cccc(C2(N3CCCCC3)CCCCC2)c1 | -1 | 11* | 24 | 0 | -1
NC(N)=N/N=C/c1cn(-c2ccccc2)nc1-c1cccs1 | 0 | -8 | 124* | 0 | 50*
O=[N+]([O-])c1ccc(N2CCNCC2)cc1NCc1ccco1 | 0 | -2 | / | 0 | 71*
Cc1cc(/C=C2/C(=O)NC(=O)N(c3ccc(Br)cc3)C2=O)c(C)n1C | 0 | -2 | 11 | 0 | 26
CCn1nc(-c2cccs2)nc2c(=O)n(C)c(=O)nc1-2 | 22* | / | 10 | / | /
O=P(Nc1ccccc1Cl)(c1ccccc1)c1nc2c(s1)CCCC2 (stereo unspecified) | -1 | 6 | / | 0 | 2
CCOC(=O)c1c(C)n(Cc2ccccc2)c2ccc(OCC(O)Cn3nc(C)cc3C)cc12 (stereo unspecified) | 0 | -2 | -26 | 0 | 55*
CN1CCN(c2ccc([N+](=O)[O-])c(NCc3ccco3)c2)CC1 | 0 | -1 | / | 0 | 63*
N#Cc1ccc2nc(-c3ccc(CN4CCC(n5c(=O)[nH]c6cc(Cl)ccc65)CC4)cc3)c(-c3ccccc3)nc2c1 | / | 1 | / | / | /
CCCc1nc2ccccc2c(=O)n1-c1ccccc1OC | 0 | 0 | / | 0 | 3
COc1ccc2c3c([nH]c2c1)[C@H](C=C(C)C)N1C(=O)[C@@H]2CCCN2C(=O)[C@@H]1C3 | / | -1 | / | / | /
O=C(NCCN1CCC2(CC1)C(=O)NCN2c1ccccc1)c1ccc(Cl)c(Cl)c1 | / | 1 | / | / | /
